Laboratory results published in ChEMBL document CHEMBL2169869, “Assay and inhibition of diacylglycerol lipase activity” (Bioorg Med Chem Lett, 2012).
The source made the active and inactive calls. The rule behind the calls is not given here.

Columns and labels:
[1] = target: T1, Diacylglycerol lipase-alpha (Mus musculus) (UniProt Q6WQJ1); assay: Inhibition of mouse DAGLalpha expressed in HEK293T cell membrane using [14C]SAG substrate at 10000 nM by scintillation counting based radio-TLC assay; type: cell membranes; settings: HEK-293T
T1 sequence (whole entry): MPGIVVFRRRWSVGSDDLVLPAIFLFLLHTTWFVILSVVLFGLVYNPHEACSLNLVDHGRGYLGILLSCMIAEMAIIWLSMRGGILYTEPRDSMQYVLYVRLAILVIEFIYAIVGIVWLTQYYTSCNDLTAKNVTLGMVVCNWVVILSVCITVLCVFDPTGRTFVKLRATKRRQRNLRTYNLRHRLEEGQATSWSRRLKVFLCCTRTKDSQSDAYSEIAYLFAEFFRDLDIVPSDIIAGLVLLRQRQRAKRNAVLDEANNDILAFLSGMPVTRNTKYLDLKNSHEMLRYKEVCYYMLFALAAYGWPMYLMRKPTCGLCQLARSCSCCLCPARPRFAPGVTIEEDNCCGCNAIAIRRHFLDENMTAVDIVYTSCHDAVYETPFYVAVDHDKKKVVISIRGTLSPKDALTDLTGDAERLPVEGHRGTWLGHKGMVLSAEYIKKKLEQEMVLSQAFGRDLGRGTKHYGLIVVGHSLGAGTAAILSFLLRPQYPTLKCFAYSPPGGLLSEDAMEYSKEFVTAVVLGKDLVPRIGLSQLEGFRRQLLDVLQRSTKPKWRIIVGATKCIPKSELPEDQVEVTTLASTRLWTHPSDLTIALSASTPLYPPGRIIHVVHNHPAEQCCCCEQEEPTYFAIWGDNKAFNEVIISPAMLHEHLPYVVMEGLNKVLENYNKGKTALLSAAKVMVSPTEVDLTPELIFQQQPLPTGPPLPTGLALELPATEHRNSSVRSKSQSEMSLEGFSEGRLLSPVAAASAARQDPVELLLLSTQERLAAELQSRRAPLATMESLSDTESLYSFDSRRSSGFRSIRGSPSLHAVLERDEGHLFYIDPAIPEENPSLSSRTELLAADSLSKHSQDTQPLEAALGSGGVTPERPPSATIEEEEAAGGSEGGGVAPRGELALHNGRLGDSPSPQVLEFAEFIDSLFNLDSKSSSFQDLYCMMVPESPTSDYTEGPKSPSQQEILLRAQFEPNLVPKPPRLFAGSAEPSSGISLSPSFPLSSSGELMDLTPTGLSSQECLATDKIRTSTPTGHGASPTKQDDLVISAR

[2] = target: T2, Fatty-acid amide hydrolase 1 (Rattus norvegicus) (UniProt P97612); assay: Inhibition of rat histidine tagged FAAH expressed in Escherichia coli at 10 uM by coumarin ester substrate fluorescence assay
T2 sequence (whole entry): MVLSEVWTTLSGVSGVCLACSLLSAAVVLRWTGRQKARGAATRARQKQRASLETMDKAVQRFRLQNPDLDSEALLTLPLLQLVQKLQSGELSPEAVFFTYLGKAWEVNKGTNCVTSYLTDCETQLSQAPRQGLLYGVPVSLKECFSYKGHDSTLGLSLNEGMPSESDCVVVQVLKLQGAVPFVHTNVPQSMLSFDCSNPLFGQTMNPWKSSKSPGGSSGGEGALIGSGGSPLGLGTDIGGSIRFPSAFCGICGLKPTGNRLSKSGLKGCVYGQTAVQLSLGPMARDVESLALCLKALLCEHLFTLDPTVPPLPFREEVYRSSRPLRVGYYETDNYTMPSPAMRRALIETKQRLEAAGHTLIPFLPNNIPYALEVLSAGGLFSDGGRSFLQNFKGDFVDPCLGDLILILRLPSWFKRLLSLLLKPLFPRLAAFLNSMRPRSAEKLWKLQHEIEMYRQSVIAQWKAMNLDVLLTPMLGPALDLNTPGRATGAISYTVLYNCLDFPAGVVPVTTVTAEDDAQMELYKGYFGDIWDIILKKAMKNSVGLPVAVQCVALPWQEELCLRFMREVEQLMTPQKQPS

Sus scrofa = species: Sus scrofa; assay: Inhibition of porcine pancreatic lipase type 2 at 10 uM by FRET assay
[3] = target: T3, Monoglyceride lipase (Homo sapiens) (UniProt Q99685); assay: Inhibition of human N-terminal histidine tagged full length MAGL expressed in Escherichia coli at 10 uM by coumarin ester substrate fluorescence assay
T3 sequence (whole entry): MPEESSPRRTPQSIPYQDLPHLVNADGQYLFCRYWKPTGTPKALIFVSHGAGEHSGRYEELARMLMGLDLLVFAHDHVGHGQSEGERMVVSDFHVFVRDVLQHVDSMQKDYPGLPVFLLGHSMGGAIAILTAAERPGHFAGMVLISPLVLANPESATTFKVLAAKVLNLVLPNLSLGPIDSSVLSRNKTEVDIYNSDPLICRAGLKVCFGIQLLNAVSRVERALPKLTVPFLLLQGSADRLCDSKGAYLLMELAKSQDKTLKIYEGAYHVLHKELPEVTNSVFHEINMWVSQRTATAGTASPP

[4] = target: T1, Diacylglycerol lipase-alpha (Mus musculus); assay: Inhibition of mouse DAGLalpha expressed in HEK293T cell membrane using [14C]SAG substrate at 10 nM by scintillation counting based radio-TLC assay; type: cell membranes; settings: HEK-293T
Bacteria = assay: Inhibition of bacterial lipoprotein lipase at 10 uM by FRET assay
[5] = target: T1, Diacylglycerol lipase-alpha (Mus musculus); assay: Inhibition of mouse DAGLalpha expressed in HEK293T cell membrane using [14C]SAG substrate at 100 nM by scintillation counting based radio-TLC assay; type: cell membranes; settings: HEK-293T
Outline: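 mDAGLα radio-TLC using 8.8 μg membrane protein in 50 mM Tris pH 7.4 with 10 mM CaCl2. Inhibitor tested at 10 nM–10 μM, preincubated 15 min at 37 °C. [14C]SAG 20 μM final for 20 min at 37 °C. CHCl3/MeOH quench, silica TLC, phosphorimaging. Activity = labelled 2-AG+AA over total label. n=1–2.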

Structure (SMILES)	inhibition [1] [%]	inhibition [2] [%]	inhibition (Sus scrofa) [%]	inhibition [3] [%]	inhibition [4]	inhibition (Bacteria) [%]	inhibition [5] [%]
O=C(Oc1ccc([N+](=O)[O-])cc1)N1CCC(C(O)(c2ccc3c(c2)OCO3)c2ccc3c(c2)OCO3)CC1	3	97	36	100	inactive	36	
CCCCCCCCCCC[C@@H](C[C@@H]1OC(=O)[C@H]1CCCCCC)OC(=O)[C@@H](NC=O)[C@@H](C)CC	96	7	99	16	69%	84	80
CCCCCCCCCCC[C@@H](C[C@@H]1OC(=O)[C@H]1CCCCCC)OC(=O)[C@@H](NC=O)[C@H](C)CC	100	3	98	1	60%	61	61
CCCCCCCCCCC[C@@H](C[C@@H]1OC(=O)[C@H]1CCCCCC)OC(=O)[C@H](CC)NC=O	100	12	97	45	50%	80	68
CCCCCCCCCCC[C@@H](C[C@@H]1OC(=O)[C@H]1CCCCCC)OC(=O)[C@H](NC=O)[C@@H](C)CC	90	0	95	42	19%	68	51
CCCCCCCCCCC[C@@H](C[C@@H]1OC(=O)[C@H]1CCCCCC)OC(=O)[C@H](NC=O)[C@H](C)CC	85	28	99	39	33%	86	29
CCCCCCCCCCC[C@@H](C[C@@H]1OC(=O)[C@H]1CCCCCC)OC(=O)[C@H](CC(C)C)NC=O [ORLISTAT]		6	98	47	55%		72
